Converted amounts (≈) assume the structure as drawn. The source made the active and inactive calls. The rule behind the calls is not given here.
Columns and labels:
[1] = Growth inhibition of human UM-SCC-10B cells after 48 hrs by MTT assay; assay type: functional
[2] = Growth inhibition of human UM-SCC-10A cells after 48 hrs by MTT assay; assay type: functional; settings: UMSCC-10A
[3] = Growth inhibition of human MES-SA cells after 48 hrs by MTT assay; assay type: functional
Method in brief: (§1)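 Cells seeded at 4 × 10^3 per well, grown 24 h, then treated 48 h at 0.004–100 µM from 100 or 25 mM DMSO stocks. Controls were 0.1% DMSO and phenyl arsine oxide. MTT (5 mg/mL) added for 2 h, formazan dissolved in DMSO, A490 read. […] HeLa/MCF-7 in DMEM, MES-SA lines in RPMI-1640, all with 10% FBS.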

B16-F10 = assay: Growth inhibition of mouse B16F10 cells after 48 hrs by MTT assay; assay type: functional; settings: B16-F10, 48 h
[4] = Aqueous solubility of the compound by spectrophotometric analysis; assay type: physicochemical
Method in brief: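 Compound dispersed in ultrapure water at >0.5 mg/mL; supernatant centrifuged repeatedly until no pellet remained, then diluted 1:2 (solution:DMSO). Concentration read from absorbance at peak 335–336 nm against a calibration line made in 1:2 water/DMSO, and corrected for the DMSO dilution.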

[5] = Growth inhibition of human Hs683 cells after 48 hrs by MTT assay; assay type: functional; settings: Hs 683, 48 h
[6] = Growth inhibition of human U373 cells after 48 hrs by MTT assay; assay type: functional, U-373MG ATCC; settings: U373 MG
[7] = target: Tubulin beta (Homo sapiens) (UniProt P68371+Q9H4B7+Q13509+P04350+Q3ZCM7+P07437+Q13885+Q9BVA1+Q9BUF5+A6NNZ2); assay: Inhibition of [3H] radiolabelled colchicine binding to tubulin beta (unknown origin) at 5 uM by DEAE-cellulose filter method; assay type: protein assay
HeLa [8] = assay: Antimitotic activity in human HeLa cells assessed as effect on spindle length at 1 to 10 nM after 3 hrs by Hoechst 33342 staining based inverted microscopic analysis; assay type: functional, cell-based
Method in brief: (§2)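 HeLa cells grown in EMEM with 10% FBS, sodium pyruvate and sodium bicarbonate; treated 3 h with compound (DMSO stock prediluted in medium) or 0.1% DMSO carrier. Fixed in methanol at -20°C for 30 min, blocked in 3% BSA/PBS 1 h, mouse anti-tubulin plus rabbit anti-pericentrin overnight at 4 °C, Alexafluor secondaries, Hoechst 33342 for DNA; epifluorescence imaging with Apotome.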

A549 = assay: Growth inhibition of human A549 cells after 48 hrs by MTT assay; assay type: functional; settings: A549, 48 h
HeLa [9] = assay: Antimitotic activity in human HeLa cells assessed as disruption of mitotic microtubule organization at 10 to 100 nM after 3 hrs by Hoechst 33342 staining based inverted microscopic analysis; assay type: functional, cell-based; method in brief: as §2
SK-MEL-28 = assay: Growth inhibition of human SK-MEL-28 cells after 48 hrs by MTT assay; assay type: functional; settings: SK-MEL-28, 48 h
[10] = Growth inhibition of human UM-SCC-22A cells after 48 hrs by MTT assay; assay type: functional
HeLa [11] = assay: Antimitotic activity in human HeLa cells assessed as disruption of interphase microtubule organization at 10 to 100 nM after 3 hrs by Hoechst 33342 staining based inverted microscopic analysis; assay type: functional, cell-based; method in brief: as §2
HeLa [12] = assay: Antimitotic activity in human HeLa cells assessed as interphase microtubule organization at 1 to 10 nM after 3 hrs by Hoechst 33342 staining based inverted microscopic analysis; assay type: functional, cell-based; method in brief: as §2
[13] = Inhibition of bovine brain tubulin polymerization preincubated for 15 mins followed by GTP addition measured after 20 mins by turbidimetric analysis; design: species or system Bos taurus
Method in brief: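 Bovine brain tubulin at 10 µM (1.0 mg/mL) in 0.8 M monosodium glutamate (pH 6.6 in 2 M stock) was preincubated with varying compound concentrations for 15 min at 30 °C, then cooled to 0 °C. After addition of 0.4 mM GTP, samples were warmed to 30 °C and assembly followed by turbidity at 350 nm.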

HeLa [14] = assay: Growth inhibition of human HeLa cells after 48 hrs by MTT assay; assay type: functional; method in brief: as §1
MCF7 = assay: Growth inhibition of human MCF7 cells after 48 hrs by MTT assay; assay type: functional; settings: MCF7, 48 h; method in brief: as §1
HeLa [15] = assay: Cell cycle arrest in human HeLa cells assessed as accumulation at G2/M phase at 1 uM after 32 hrs using Vybrant Orange staining by flow cytometry relative to control; assay type: functional, cell-based
Method in brief: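 HeLa cells at 70–80% confluence were seeded at 2 × 10^5 per well in DMEM/10% FBS with penicillin G and streptomycin, left to adhere overnight, then treated at 1 µM for 32 h (0.1% DMSO control). Washed, trypsinized, stained 30 min at 37 °C with 10 µM Vybrant Orange in medium, then analysed by flow cytometry for DNA content.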

[16] = Growth inhibition of human doxorubicin-resistant MES-SA/Dx5 cells after 48 hrs by MTT assay; assay type: functional; settings: MES-SA/Dx5, 48 h
Method in brief: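 Cells seeded at 4 × 10^3 per well, grown 24 h, then treated 48 h at 0.004–100 µM from 100 or 25 mM DMSO stocks. Controls were 0.1% DMSO and phenyl arsine oxide. MTT (5 mg/mL) added for 2 h, formazan dissolved in DMSO, A490 read.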

HeLa [17] = assay: Antimitotic activity in human HeLa cells assessed as mitotic microtubule organization at 1 to 10 nM after 3 hrs by Hoechst 33342 staining based inverted microscopic analysis; assay type: functional, cell-based; method in brief: as §2
UMSCC22B = assay: Growth inhibition of human UM-SCC-22B cells after 48 hrs by MTT assay; assay type: functional

Work on `O=C(c1ccccc1)c1[nH]c2[nH]cnc(=O)c2c1-c1cc(Br)cc(Br)c1` yielded a GI50 [1] of 100 nM, a GI50 [2] of 90 nM and a GI50 [3] of 81 nM. It also gave a GI50 (B16-F10) of 50 nM, a solubility [4] of 40 µM (≈ 18.9 µg/mL) and a GI50 [5] of 20 nM. The GI50 [6] was 30 nM, the inhibition [7] was 71% and the Activity (HeLa [8]) was “inactive”. The GI50 (A549) was 30 nM, the Activity (HeLa [9]) was “Active” and the GI50 (SK-MEL-28) was 20 nM. The GI50 [10] was 110 nM, the Activity (HeLa [11]) was “Active” and the Activity (HeLa [12]) was “inactive”. The IC50 [13] was 1600 nM, the GI50 (HeLa [14]) was 95 nM and the GI50 (MCF7) was 95 nM. For the same compound, the Activity (HeLa [15]) was “Active”, the GI50 [16] was 394 nM and the Activity (HeLa [17]) was “inactive”. For the same compound, the GI50 (UMSCC22B) was 20 nM.

From ChEMBL document CHEMBL2417486, “Exploring natural product chemistry and biology with multicomponent reactions. 5. Discovery of a novel tubulin-targeting scaffold derived from the rigidin family of marine alkaloids” (J Med Chem, 2013)
